Measurements taken from ChEMBL document CHEMBL4811305, “Development of potent and selective Cathepsin C inhibitors free of aortic binding liability by application of a conformational restriction strategy” (Bioorg Med Chem Lett, 2021).
Blank lines part the entries; values can stand above or below the compound they belong to.

Key:
[1] = Aldehyde reactivity of the compound in 0.1M phosphate buffer assessed as compound remaining at pH 7.4 measured after 2 hrs in presence of propionaldehyde by HPLC-UV analysis; type: ADME; details: phosphate buffer with propionaldehyde, read-out: Stabilty
How it was run: (§1)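 Each compound was spiked in bulk into propionaldehyde dissolved in 0.1 M phosphate buffer, pH 7.4. Aliquots were taken at intervals and analysed by HPLC-UV to give percent parent remaining, with incubations lasting up to 15 h. Half-life was calculated from the disappearance of parent. Where no analyte remained at 15 h, only the 2 h data were used. Adduct identity was confirmed as molecular ion +40 amu. This was a single experiment (n = 1).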

[2] = target: T1, Dipeptidyl peptidase 1 (Homo sapiens, UniProt P53634); test: Inhibition of human cathepsin C at 10 uM relative to control
[3] = target: T1, Dipeptidyl peptidase 1; test: Inhibition of human cathepsin C
How it was run: (§2)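 Values are means of two independent experiments, each run in duplicate.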

[4] = target: T1, Dipeptidyl peptidase 1; test: Inhibition of human cathepsin C at 1 uM relative to control
[5] = Half life of the compound in 0.1M phosphate buffer at pH 7.4 by HPLC-UV analysis; type: physicochemical; how it was run: as §1
[6] = target: T1, Dipeptidyl peptidase 1; test: Inhibition of cellular cathepsin C (unknown origin); how it was run: as §2
[7] = target: T2, CYP3A4 (Homo sapiens, UniProt P08684); test: Inhibition of CYP3A4 (unknown origin) at 1 uM relative to control; type: ADME
[8] = target: T3, CYP2C9 (Homo sapiens, UniProt P11712); test: Inhibition of CYP2C9 (unknown origin) at 10 uM relative to control; type: ADME
[9] = target: T4, CYP2C19 (Homo sapiens, UniProt P33261); test: Inhibition of CYP2C19 (unknown origin) at 10 uM relative to control; type: ADME
[10] = species: Homo sapiens; test: Selectivity for human cathepsin C over cathepsin K (unknown origin)
[11] = target: T5, CYP2C8 (Homo sapiens, UniProt P10632); test: Inhibition of CYP2C8 (unknown origin) at 10 uM relative to control; type: ADME
T5 sequence (P10632 whole entry): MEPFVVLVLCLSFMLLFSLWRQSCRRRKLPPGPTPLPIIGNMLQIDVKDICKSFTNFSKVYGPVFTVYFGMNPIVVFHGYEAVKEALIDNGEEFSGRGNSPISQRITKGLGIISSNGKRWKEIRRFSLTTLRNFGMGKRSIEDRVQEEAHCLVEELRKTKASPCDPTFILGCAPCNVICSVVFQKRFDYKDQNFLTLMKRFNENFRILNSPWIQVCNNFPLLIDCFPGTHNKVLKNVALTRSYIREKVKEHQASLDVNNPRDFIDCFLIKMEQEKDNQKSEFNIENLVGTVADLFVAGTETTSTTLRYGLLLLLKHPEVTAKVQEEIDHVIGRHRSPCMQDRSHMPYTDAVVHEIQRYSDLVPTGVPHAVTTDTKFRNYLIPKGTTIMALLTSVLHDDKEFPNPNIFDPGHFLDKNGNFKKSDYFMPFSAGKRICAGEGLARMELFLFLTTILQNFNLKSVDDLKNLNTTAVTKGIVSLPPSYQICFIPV

[12] = target: T2, CYP3A4; test: Inhibition of CYP3A4 (unknown origin) at 10 uM relative to control; type: ADME
[13] = target: T6, CYP2D6 (Homo sapiens, UniProt P10635); test: Inhibition of CYP2D6 (unknown origin) at 10 uM relative to control; type: ADME
[14] = target: T5, CYP2C8; test: Inhibition of CYP2C8 (unknown origin) at 1 uM relative to control; type: ADME
[15] = target: T6, CYP2D6; test: Inhibition of CYP2D6 (unknown origin) at 1 uM relative to control; type: ADME
[16] = target: T4, CYP2C19; test: Inhibition of CYP2C19 (unknown origin) at 1 uM relative to control; type: ADME
[17] = species: Homo sapiens; test: Selectivity for human cathepsin C over cathepsin L (unknown origin)
[18] = species: Homo sapiens; test: Selectivity for human cathepsin C over cathepsin S (unknown origin)
[19] = target: T7, CYP1A2 (Homo sapiens, UniProt P05177); test: Inhibition of CYP1A2 (unknown origin) at 1 uM relative to control; type: ADME
T7 sequence (P05177 whole entry): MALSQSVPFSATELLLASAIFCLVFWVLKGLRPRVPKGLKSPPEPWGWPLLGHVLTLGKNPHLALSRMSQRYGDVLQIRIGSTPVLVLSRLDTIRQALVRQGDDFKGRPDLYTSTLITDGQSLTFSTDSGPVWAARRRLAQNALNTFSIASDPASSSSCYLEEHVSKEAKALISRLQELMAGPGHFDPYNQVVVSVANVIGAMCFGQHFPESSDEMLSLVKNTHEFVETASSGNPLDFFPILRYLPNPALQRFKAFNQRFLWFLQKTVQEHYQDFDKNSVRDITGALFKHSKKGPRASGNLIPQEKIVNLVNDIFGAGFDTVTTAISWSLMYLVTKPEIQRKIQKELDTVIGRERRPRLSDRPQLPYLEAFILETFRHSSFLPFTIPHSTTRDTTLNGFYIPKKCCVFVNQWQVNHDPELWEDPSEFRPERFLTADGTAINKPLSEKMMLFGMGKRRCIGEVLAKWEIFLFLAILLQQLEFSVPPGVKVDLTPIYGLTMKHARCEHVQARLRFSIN

[20] = Metabolic stability in rat liver microsomes assessed as compound remaining measured after 60 mins; type: ADME, Microsome; details: read-out: Stabilty
How it was run: (§3)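 The readout was percent of parent remaining after 60 min incubation with liver microsomal preparations. Values are the mean of three replicates ± SD.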

[21] = Metabolic stability in mouse liver microsomes assessed as compound remaining measured after 60 mins; type: ADME, Microsome; details: read-out: Stabilty; how it was run: as §3
[22] = Metabolic stability in human liver microsomes assessed as compound remaining measured after 60 mins; type: ADME, Microsome; details: read-out: Stabilty; how it was run: as §3
[23] = target: T3, CYP2C9; test: Inhibition of CYP2C9 (unknown origin) at 1 uM relative to control; type: ADME
[24] = Stability of the compound in mouse plasma; type: ADME, cell-free
[25] = species: Homo sapiens; test: Selectivity for human cathepsin C over cathepsin B (unknown origin)
[26] = Stability of the compound in human plasma; type: ADME, cell-free
[27] = Stability of the compound in rat plasma; type: ADME, cell-free
[28] = target: T7, CYP1A2; test: Inhibition of CYP1A2 (unknown origin) at 10 uM relative to control; type: ADME
[29] = Aldehyde reactivity of the compound in 0.1M phosphate buffer assessed as compound remaining at pH 7.4 measured after 15 hrs in presence of propionaldehyde by HPLC-UV analysis; type: ADME; details: phosphate buffer with propionaldehyde, read-out: Stabilty; how it was run: as §1
[30] = Aldehyde reactivity of the compound in 0.1M phosphate buffer assessed as compound remaining at pH 7.4 measured after 1 hr in presence of propionaldehyde by HPLC-UV analysis; type: ADME; details: phosphate buffer with propionaldehyde, read-out: Stabilty; how it was run: as §1

T1 sequence (P53634 25-134 limits assumed): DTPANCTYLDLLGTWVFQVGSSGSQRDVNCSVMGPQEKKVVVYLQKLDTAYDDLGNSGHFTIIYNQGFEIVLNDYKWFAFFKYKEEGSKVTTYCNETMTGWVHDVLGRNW
T1 sequence (P53634 231-394 limits assumed): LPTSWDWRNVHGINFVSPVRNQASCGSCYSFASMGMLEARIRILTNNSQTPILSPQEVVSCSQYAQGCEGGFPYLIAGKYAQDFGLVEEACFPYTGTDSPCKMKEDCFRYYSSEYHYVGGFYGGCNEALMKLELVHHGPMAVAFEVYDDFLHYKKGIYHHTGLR
T1 sequence (P53634 395-463 limits assumed): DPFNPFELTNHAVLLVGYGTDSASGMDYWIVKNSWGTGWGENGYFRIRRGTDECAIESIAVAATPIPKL
T3 sequence (P11712 whole entry): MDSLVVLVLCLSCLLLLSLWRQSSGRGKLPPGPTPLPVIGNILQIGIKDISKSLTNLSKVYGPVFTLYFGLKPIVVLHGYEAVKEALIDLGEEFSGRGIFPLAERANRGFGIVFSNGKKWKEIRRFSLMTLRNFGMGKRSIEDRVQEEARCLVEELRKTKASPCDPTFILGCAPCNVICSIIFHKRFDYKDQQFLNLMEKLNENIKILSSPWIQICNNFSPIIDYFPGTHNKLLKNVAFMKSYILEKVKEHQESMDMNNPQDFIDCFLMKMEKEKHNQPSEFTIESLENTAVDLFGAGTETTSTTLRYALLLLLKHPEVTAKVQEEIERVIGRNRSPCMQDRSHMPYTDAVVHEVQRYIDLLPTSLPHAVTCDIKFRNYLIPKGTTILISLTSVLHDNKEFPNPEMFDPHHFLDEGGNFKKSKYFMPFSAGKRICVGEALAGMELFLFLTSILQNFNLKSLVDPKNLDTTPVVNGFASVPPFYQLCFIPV
T6 sequence (P10635 whole entry): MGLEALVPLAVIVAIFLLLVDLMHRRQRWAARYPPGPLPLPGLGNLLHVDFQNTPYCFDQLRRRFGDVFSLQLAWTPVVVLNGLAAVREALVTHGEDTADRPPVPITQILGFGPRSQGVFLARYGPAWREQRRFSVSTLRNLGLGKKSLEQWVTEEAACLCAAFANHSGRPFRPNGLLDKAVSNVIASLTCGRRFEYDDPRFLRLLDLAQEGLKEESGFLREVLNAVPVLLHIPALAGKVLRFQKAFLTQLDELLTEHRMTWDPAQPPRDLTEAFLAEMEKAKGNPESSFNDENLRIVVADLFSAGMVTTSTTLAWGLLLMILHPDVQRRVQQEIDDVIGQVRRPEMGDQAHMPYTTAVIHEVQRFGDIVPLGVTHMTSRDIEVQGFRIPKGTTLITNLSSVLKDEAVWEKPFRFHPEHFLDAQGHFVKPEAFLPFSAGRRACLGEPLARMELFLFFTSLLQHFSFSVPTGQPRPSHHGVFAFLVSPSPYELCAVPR
T2 sequence (P08684 whole entry): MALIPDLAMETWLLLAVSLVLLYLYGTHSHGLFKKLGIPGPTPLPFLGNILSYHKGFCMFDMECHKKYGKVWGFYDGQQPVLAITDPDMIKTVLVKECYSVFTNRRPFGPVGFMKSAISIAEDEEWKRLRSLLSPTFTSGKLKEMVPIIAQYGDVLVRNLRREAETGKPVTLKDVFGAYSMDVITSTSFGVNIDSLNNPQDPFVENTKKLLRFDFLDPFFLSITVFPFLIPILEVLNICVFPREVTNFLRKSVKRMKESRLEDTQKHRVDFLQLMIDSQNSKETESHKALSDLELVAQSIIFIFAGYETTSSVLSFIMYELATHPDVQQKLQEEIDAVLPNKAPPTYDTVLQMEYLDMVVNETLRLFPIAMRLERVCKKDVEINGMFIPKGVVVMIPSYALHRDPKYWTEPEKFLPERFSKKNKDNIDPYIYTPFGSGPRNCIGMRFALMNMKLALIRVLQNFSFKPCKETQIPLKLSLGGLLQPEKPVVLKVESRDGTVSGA
T4 sequence (P33261 whole entry): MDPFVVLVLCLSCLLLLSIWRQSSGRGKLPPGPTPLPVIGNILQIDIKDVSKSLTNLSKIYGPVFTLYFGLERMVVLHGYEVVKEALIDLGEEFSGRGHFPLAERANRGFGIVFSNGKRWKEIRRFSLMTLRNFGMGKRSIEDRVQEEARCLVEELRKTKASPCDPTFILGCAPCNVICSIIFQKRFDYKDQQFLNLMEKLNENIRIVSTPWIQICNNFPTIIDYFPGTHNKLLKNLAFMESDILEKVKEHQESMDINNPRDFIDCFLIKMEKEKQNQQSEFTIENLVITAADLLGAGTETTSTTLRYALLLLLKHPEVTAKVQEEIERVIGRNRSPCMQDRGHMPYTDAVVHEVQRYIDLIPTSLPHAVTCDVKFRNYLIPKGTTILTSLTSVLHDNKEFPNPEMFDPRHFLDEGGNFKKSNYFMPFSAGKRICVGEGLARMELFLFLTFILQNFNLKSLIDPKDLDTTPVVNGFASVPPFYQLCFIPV

SMILES: N#Cc1ccc(-c2ccc(C[C@@H](C#N)NC(=O)[C@@H](N)C34CC5CC(CC(O)(C5)C3)C4)cc2)cc1
- inhibition [2]: 2.19%
- inhibition [4]: 3.29%

SMILES: N#Cc1ccc(-c2ccc(C[C@@H](C#N)NC(=O)[C@@H]3CN4CCC[C@@H]4CN3)cc2)cc1
- inhibition [2]: 22.8%
- inhibition [4]: 4.63%

SMILES: N#Cc1ccc(-c2ccc(C[C@@H](C#N)NC(=O)[C@@H]3CC4CCCC[C@@H]4N3)cc2)cc1 (single isomer, unassigned)
- IC50 [6]: 1720 nM
- inhibition [2]: 99%
- IC50 [3]: 154 nM
- inhibition [4]: 88.7%

SMILES: N#Cc1ccc(-c2ccc(C[C@@H](C#N)NC(=O)[C@H]3CN4CCC[C@@H]4CN3)cc2)cc1
- inhibition [2]: 1.11%
- inhibition [4]: 1.11%

SMILES: N#Cc1ccc(-c2ccc(C[C@@H](C#N)NC(=O)[C@@H]3CN4CCC[C@H]4CN3)cc2)cc1
- inhibition [2]: 0%
- inhibition [4]: 1.2%

SMILES: N#Cc1ccc(-c2ccc(C[C@@H](C#N)NC(=O)[C@@H]3C[C@@H]4CCC[C@@H]4N3)cc2)cc1
- inhibition at 1 µM [7]: 2.2%
- inhibition at 10 µM [8]: 32.4%
- inhibition at 10 µM [9]: 38.4%
- Selectivity ratio [10]: 93
- IC50 [6]: 699 nM
- inhibition at 10 µM [11]: 40.1%
- inhibition [2]: 100%
- inhibition at 10 µM [12]: 33.8%
- IC50 [3]: 9.27 nM
- inhibition at 10 µM [13]: 88.3%
- inhibition at 1 µM [14]: 11.8%
- inhibition at 1 µM [15]: 69.7%
- inhibition at 1 µM [16]: 17.1%
- Selectivity ratio [17]: 10800
- Selectivity ratio [18]: 4400
- inhibition [4]: 99.2%
- inhibition at 1 µM [19]: 15.2%
- remaining at 1 h [20]: 3%
- remaining at 1 h [21]: 6%
- remaining at 1 h [22]: 1%
- half-life [5]: > 15 h
- inhibition at 1 µM [23]: 12%
- Stabilty [24]: Stable
- Selectivity ratio [25]: 2260
- Stabilty [26]: Stable
- Stabilty [27]: Stable
- inhibition at 10 µM [28]: 43.7%
- remaining at 15 h [29]: 97%

SMILES: Cn1c(=O)oc2ccc(-c3ccc(C[C@@H](C#N)NC(=O)[C@@H]4CNCCCO4)cc3)cc21 [BRENSOCATIB]
- half-life [5]: > 15 h
- remaining at 15 h [29]: 95%

SMILES: N#Cc1ccc(-c2ccc(C[C@@H](C#N)NC(=O)[C@@H]3CC4(CCCC4)CN3)cc2)cc1
- IC50 [6]: 69 nM
- inhibition [2]: 99.7%
- IC50 [3]: 10.2 nM
- inhibition [4]: 99%
- half-life [5]: 0.56 h
- remaining at 15 h [29]: 0%

SMILES: N#Cc1ccc(-c2ccc(C[C@@H](C#N)NC(=O)[C@@H]3C[C@H]4CCC[C@H]4N3)cc2)cc1
- IC50 [6]: 79.1 nM
- inhibition [2]: 98.2%
- IC50 [3]: 77.7 nM
- inhibition [4]: 85.6%
- half-life [5]: 5.3 h
- remaining at 15 h [29]: 7%

SMILES: N#Cc1ccc(-c2ccc(C[C@@H](C#N)NC(=O)[C@@H]3C[C@@H]4C[C@@H]4N3)cc2)cc1
- inhibition [2]: 97.9%
- IC50 [3]: 223 nM
- inhibition [4]: 83.9%

SMILES: N#Cc1ccc(-c2ccc(C[C@@H](C#N)NC(=O)C3(N)CCOCC3)cc2)cc1
- inhibition [2]: 99.9%
- inhibition [4]: 99.2%
- remaining at 1 h [30]: 15%
- half-life [5]: 0.36 h

SMILES: N#Cc1ccc(-c2ccc(C[C@@H](C#N)NC(=O)[C@H]3CN4CCC[C@H]4CN3)cc2)cc1
- inhibition [2]: 95%
- IC50 [3]: 394 nM
- inhibition [4]: 68.3%

SMILES: N#Cc1ccc(-c2ccc(C[C@@H](C#N)NC(=O)[C@@H]3CC4(CCCCC4)CN3)cc2)cc1
- inhibition [2]: 99.3%
- IC50 [3]: 228 nM
- inhibition [4]: 84.3%

Continued, values first:

- remaining at 2 h [1]: 8.5%
- inhibition [2]: 99.1%
- IC50 [3]: 91.5 nM
- inhibition [4]: 91.5%
- half-life [5]: 0.56 h
SMILES: N#Cc1ccc(-c2ccc(C[C@@H](C#N)NC(=O)[C@@H]3CCCN3)cc2)cc1

- inhibition [2]: 14.2%
- inhibition [4]: 2.2%
SMILES: N#Cc1ccc(-c2ccc(C[C@@H](C#N)NC(=O)[C@H]3COCCN3)cc2)cc1

- IC50 [6]: 9720 nM
- inhibition [2]: 96.3%
- IC50 [3]: 308 nM
- inhibition [4]: 75.5%
- half-life [5]: 15.8 h
- remaining at 15 h [29]: 48%
SMILES: N#Cc1ccc(-c2ccc(C[C@@H](C#N)NC(=O)[C@@H]3COCCN3)cc2)cc1

- inhibition [2]: 99.5%
- IC50 [3]: 77.6 nM
- inhibition [4]: 92.4%
SMILES: N#Cc1ccc(-c2ccc(C[C@@H](C#N)NC(=O)[C@@H]3CC4(CC4)CN3)cc2)cc1

- IC50 [6]: 150 nM
- inhibition [2]: 98.2%
- IC50 [3]: 27.8 nM
- inhibition [4]: 97.2%
SMILES: N#Cc1ccc(-c2ccc(C[C@@H](C#N)NC(=O)[C@@H]3CC4(CCC4)CN3)cc2)cc1

- inhibition [2]: 50.1%
- inhibition [4]: 6.55%
- remaining at 15 h [29]: 100%
SMILES: N#Cc1ccc(-c2ccc(C[C@@H](C#N)NC(=O)[C@@H]3C[C@H]4CCC[C@@H]4N3)cc2)cc1
